According to ChEMBL document CHEMBL2311371, “Effects of fluorines on nonsecosteroidal vitamin D receptor agonists” (2013):

Key:
[1] = system: HL-60; assay: Induction of human HL60 cell differentiation after 4 days by WST-8 assay relative to 1.25-OH2 D3; assay type: functional
Method in brief: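 HL-60 cells seeded 2×10^5 cells/mL in RPMI-1640 with 10% heat-inactivated FBS and antibiotics, 37 °C, 5% CO2. Cultured 4 days with 10^-10 to 10^-7 M compound. On the final day, PMA (final 100 ng/mL) plus WST-8 (final 20%) added for 90 min; absorbance change read at 450 nm. EC50 expressed as ratio to 1,25(OH)2D3 (set 100%).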

[2] = molecular target: T1, Vitamin D3 receptor (Homo sapiens) (UniProt P11473); assay: Agonist activity at VDR in human MG-63 cells assessed as osteocalcin production compound incubated for 8 hrs measured after 4 days by EIA relative to 1,25(OH)2D3; assay type: cell-based
T1 sequence (whole entry): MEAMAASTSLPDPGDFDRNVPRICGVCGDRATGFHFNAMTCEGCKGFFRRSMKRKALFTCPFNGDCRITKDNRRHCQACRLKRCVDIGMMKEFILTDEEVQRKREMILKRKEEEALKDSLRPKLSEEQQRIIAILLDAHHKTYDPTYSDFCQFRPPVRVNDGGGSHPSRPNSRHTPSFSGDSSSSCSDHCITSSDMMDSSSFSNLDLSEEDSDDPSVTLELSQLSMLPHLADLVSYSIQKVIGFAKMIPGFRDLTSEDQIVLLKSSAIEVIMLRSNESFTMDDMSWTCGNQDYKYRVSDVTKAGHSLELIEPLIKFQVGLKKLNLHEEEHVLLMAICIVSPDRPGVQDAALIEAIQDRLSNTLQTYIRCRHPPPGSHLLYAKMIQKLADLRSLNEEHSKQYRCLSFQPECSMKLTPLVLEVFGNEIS
Method in brief: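 MG-63 cells seeded 2×10^3/well in serum-free MEM, 24 h at 37 °C, 5% CO2; washed and switched to 5% DCC-FBS/MEM. Serial dilutions 10^-7 to 10^-11 mol/L (0.1% DMSO) applied 8 h, then medium replaced and culture continued 4 days. Gla-type osteocalcin in supernatant measured by EIA at 450 nm against standards. EC50 expressed as ratio to 1,25(OH)2D3 (set 100%).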

[3] = molecular target: T1, Vitamin D3 receptor (Homo sapiens); assay: Agonist activity at VDR in human MG-63 cells assessed as transcriptional activation of osteopontin gene after 3 days by luciferase reporter gene assay relative to 1,25(OH)2D3; assay type: cell-based
Method in brief: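 MG-63 cells seeded 2×10^3/well, 24 h at 37 °C, 5% CO2. Cotransfected with VDRE-luciferase construct (three osteopontin-promoter VDRE repeats, 0.05 µg) plus pRL-SV40 (0.001 µg) by lipofection. Kept 8 h in MEM with 5% DCC-FBS, then dosed 10^-7 to 10^-11 mol/L (0.1% DMSO) for 3 days. Dual-luciferase readout on lysates. EC50 expressed as ratio to 1,25(OH)2D3 (set 100%).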

Structure (SMILES)	Activity [2] [%]	Activity [3] [%]	Activity [1] [%]
CCC(CC)(c1ccc(C#CC(O)(C(F)(F)F)C(F)(F)F)c(C)c1)c1ccc(OC[C@@H](O)CCC(=O)[O-])c(C)c1.[Na+]	546	30	227
CCC(CC)(c1ccc(OCC(O)CO)c(C)c1)c1ccc(OCC(O)C(C)(C)C)c(C)c1 (centres undefined) [LG-190178]	185		71

Second part, led by results:

Activity [2] [%]	Activity [3] [%]	Structure (SMILES)	Activity [1] [%]
447	105	CCC(O)(/C=C/c1ccc(C(CC)(CC)c2ccc(OC[C@@H](O)CCC(=O)[O-])c(C)c2)cc1C)CC.[Na+]	126
3750	592	CCC(CC)(c1ccc(/C=C/C(O)(C(F)(F)F)C(F)(F)F)c(C)c1)c1ccc(OC[C@@H](O)CCC(=O)[O-])c(C)c1.[Na+]	252
429	91	CCC(CC)(c1ccc(CCC(O)(C(F)(F)F)C(F)(F)F)c(C)c1)c1ccc(OC[C@@H](O)CCC(=O)[O-])c(C)c1.[Na+]	106
